From ChEMBL document CHEMBL4823272 (Eur J Med Chem, 2021)
Activity calls are given as the source filed them. The rule behind the calls is not given here.

Assays:
[1] = molecular target: T1, Amyloid-beta precursor protein (Homo sapiens, UniProt P05067); test: Inhibition of human amyloid beta (1 to 40) fibrillization at 100 uM measured every 15 mins by Thioflavin-T fluorescence assay relative to control
[2] = molecular target: T1, Amyloid-beta precursor protein; test: Inhibition of human biotinylated amyloid beta (1 to 42) oligomerization measured after 1 hr by ELISA
Outline: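 HFIP/TFA-treated biotinylated Aβ1-42 in DMSO/OFB buffer incubated with compound 1 h at room temperature, stopped with 0.3% Tween 20. Captured on NeutrAvidin-coated plates blocked with OFB-T (pH 7.50), 2 h at 150 rpm. Streptavidin-HRP 1:10,000 for 1 h, TMB/H₂O₂, stopped with 2% H₂SO₄, read at 450 nm. IC50 from 4-parameter logistic fit normalized to DMSO and Tween-20 controls.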

[3] = test system: SIM-A9; test: Induction of phagocytosis in LPS-stimulated mouse SIM-A9 cells assessed as increase in FITC signal measured after 24 hrs by FITC analysis; assay type: functional, cell-based
Outline: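 SIM-A9 cells given LPS plus compound for 24 h, then FITC-labelled killed E. coli bioparticles at 0.125 mg/mL final for 1 h at 37 °C. Extracellular signal quenched with 0.4% trypan blue. Intracellular FITC read at Ex 494/Em 518. Mean ± SD.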

[4] = Drug concentration in CD-1 mouse plasma at 5 mg/kg, po measured after 2.5 hrs by LC-MS/MS analysis; assay type: ADME, organism-based
Outline: (§1)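 Male CD-1 mice dosed 5 mg/kg orally, n = 3 per time point. At 0.5 and 2.5 h, blood taken by cardiac puncture, then transcardial PBS perfusion. Brains homogenized in three volumes of PBS. Samples precipitated with cold acetonitrile, supernatant diluted with two volumes of 0.1% formic acid water, measured by LC-MS/MS. Brain/plasma ratio from these levels.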

[5] = Ratio of drug concentration in brain to plasma of CD-1 mouse at 5 mg/kg, po after 2.5 hrs; assay type: ADME, organism-based; settings: read-out: BPR
Outline: as §1

[6] = Drug concentration in CD-1 mouse brain at 5 mg/kg, po measured after 2.5 hrs by LC-MS/MS analysis; assay type: ADME, organism-based
Outline: as §1

[7] = Ratio of drug concentration in brain to plasma of CD-1 mouse at 5 mg/kg, po after 0.5 hrs; assay type: ADME, organism-based; settings: read-out: BPR
Outline: as §1

[8] = Drug concentration in CD-1 mouse plasma at 5 mg/kg, po measured after 0.5 hrs by LC-MS/MS analysis; assay type: ADME, organism-based
Outline: as §1

[9] = Drug concentration in CD-1 mouse brain at 5 mg/kg, po measured after 0.5 hrs by LC-MS/MS analysis; assay type: ADME, organism-based
Outline: as §1

[10] = test system: SIM-A9; test: Anti-inflammatory activity in mouse SIM-A9 cells assessed as inhibition of LPS-induced IL-6 production at 2.7 uM measured after 24 hrs by ELISA; assay type: functional, cell-based
Outline: (§2)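 SIM-A9 cells seeded 0.25 × 10⁶/well a day ahead, then given 5 ng/mL LPS with compound for 24 h. Supernatants assayed by sandwich ELISA: capture antibody 1:250, detection antibody 1:250, avidin-HRP, TMB, stop with 2 N H₂SO₄. Read at 450 nm, 570 nm correction. Mean ± SD, n = 3.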

[11] = test system: SIM-A9; test: Anti-inflammatory activity in mouse SIM-A9 cells assessed as inhibition of LPS-induced TNF-alpha production at 2.7 uM measured after 24 hrs by ELISA; assay type: functional, cell-based
Outline: as §2

[12] = test system: SIM-A9; test: Anti-inflammatory activity in LPS-stimulated mouse SIM-A9 cells assessed as downregulation of iNOS expression at 2.7 uM measured after 24 hrs by Western blot analysis; assay type: functional, cell-based
Outline: (§3)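 SIM-A9 murine microglia in DMEM-F12 with 10% FBS and 5% horse serum, seeded 0.25 × 10⁶ cells/well one day before. Stimulated with 5 ng/mL LPS plus compound for 24 h. Cells lysed in RIPA with protease inhibitors, protein by Micro BCA. Equal protein on SDS-PAGE, PVDF transfer, probed with iNOS, COX-2 and tubulin antibodies (1:1000), HRP chemiluminescence.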

[13] = test system: SIM-A9; test: Anti-inflammatory activity in LPS-stimulated mouse SIM-A9 cells assessed as downregulation of COX-2 expression at 2.7 uM measured after 24 hrs by Western blot analysis; assay type: functional, cell-based
Outline: as §3

[14] = test system: SIM-A9; test: Anti-inflammatory activity in mouse SIM-A9 cells assessed as inhibition of LPS-induced NO production at 2.7 uM measured after 24 hrs by Griess reagent based assay; assay type: functional, cell-based
Outline: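 SIM-A9 cells given 5 ng/mL LPS with compound for 24 h. Conditioned medium mixed with sulfanilamide, then N-naphthyl-ethylenediamine, 5–10 min dark at room temperature. Absorbance at 520–550 nm, NO quantified against a standard curve. n = 3.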

T1 sequence (P05067 whole entry): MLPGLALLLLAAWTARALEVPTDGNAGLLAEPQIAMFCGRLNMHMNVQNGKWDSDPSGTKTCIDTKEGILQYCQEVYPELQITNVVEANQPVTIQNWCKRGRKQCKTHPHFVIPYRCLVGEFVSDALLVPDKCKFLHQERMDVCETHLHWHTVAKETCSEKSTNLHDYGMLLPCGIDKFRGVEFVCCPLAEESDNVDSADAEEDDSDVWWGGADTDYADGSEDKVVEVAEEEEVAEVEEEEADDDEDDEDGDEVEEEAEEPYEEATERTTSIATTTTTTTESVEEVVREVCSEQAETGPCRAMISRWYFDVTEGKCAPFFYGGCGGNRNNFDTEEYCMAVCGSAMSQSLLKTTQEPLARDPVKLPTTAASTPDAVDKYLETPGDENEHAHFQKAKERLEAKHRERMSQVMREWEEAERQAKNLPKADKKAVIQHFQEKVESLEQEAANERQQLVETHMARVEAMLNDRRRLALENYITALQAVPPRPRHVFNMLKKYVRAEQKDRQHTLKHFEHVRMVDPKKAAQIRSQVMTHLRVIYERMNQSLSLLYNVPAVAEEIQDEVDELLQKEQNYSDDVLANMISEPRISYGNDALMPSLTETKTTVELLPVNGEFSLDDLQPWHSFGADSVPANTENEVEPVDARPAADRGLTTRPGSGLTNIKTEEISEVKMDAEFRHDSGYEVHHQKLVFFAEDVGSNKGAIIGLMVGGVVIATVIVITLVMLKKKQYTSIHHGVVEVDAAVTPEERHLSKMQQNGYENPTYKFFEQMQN

Row | SMILES | inhibition [1] | IC50 [2] | other results
1 | CN(C)S(=O)(=O)c1cc(C(=O)O)c(NCc2ccco2)cc1Cl | inactive | – | –
2 | CNC(=O)c1cc(S(=O)(=O)NC)c(Cl)cc1NCc1ccco1 | inactive | – | Activity [3]: Active
3 | O=C(Nc1ccccc1)c1cc(C(=O)O)c(NCc2ccco2)cc1Cl | 29.4% | Not Active | –
4 | CNS(=O)(=O)c1cc(C(=O)O)c(NCc2ccco2)cc1Cl | inactive | – | Activity [3]: Active
5 | CNS(=O)(=O)c1cc(C(=O)N(C)C)c(NCc2ccco2)cc1Cl | 25.2% | – | concentration at 2.5 h [4]: 83.2 ng/mL; Kp at 2.5 h [5]: 0.22; Activity [3]: Active; concentration at 2.5 h [6]: 18.5 ng/g; Kp at 0.5 h [7]: 0.2; concentration at 0.5 h [8]: 302 ng/mL; concentration at 0.5 h [9]: 61.1 ng/g
6 | NS(=O)(=O)c1cc(C(=O)O)c(NCc2ccco2)cc1Cl [FUROSEMIDE] | 8.56% | Not Active | concentration at 2.5 h [4]: 1630 ng/mL; Kp at 2.5 h [5]: 0.005; concentration at 2.5 h [6]: 7.8 ng/g; Kp at 0.5 h [7]: 0.005; concentration at 0.5 h [8]: 1730 ng/mL; concentration at 0.5 h [9]: 8.7 ng/g
7 | O=C(O)c1cc(S(=O)(=O)NCCc2ccccc2)c(Cl)cc1NCc1ccco1 | inactive | Not Active | –
8 | O=C(O)c1cc(S(=O)(=O)N2CCCCC2)c(Cl)cc1NCc1ccco1 | 19.1% | Not Active | –
9 | OC(c1ccc(Br)cc1NCc1cscn1)C(F)(F)F (stereo not drawn) | 33% | Not Active | Activity [3]: Active
10 | CNS(=O)(=O)c1cc(C(N)=O)c(NCc2ccco2)cc1Cl | inactive | – | concentration at 2.5 h [4]: 29.3 ng/mL; Activity [10]: Active; Kp at 2.5 h [5]: 0.12; Activity [11]: Active; concentration at 2.5 h [6]: 3.5 ng/g; Kp at 0.5 h [7]: 0.14; concentration at 0.5 h [8]: 38.2 ng/mL; Activity [12]: Active; Activity [13]: Active; concentration at 0.5 h [9]: 5.2 ng/g
11 | Cc1ccc(CNS(=O)(=O)c2cc(C(=O)O)c(NCc3ccco3)cc2Cl)cc1 | inactive | Not Active | –
12 | CNS(=O)(=O)c1cc(-c2noc(=O)[nH]2)c(NCc2ccco2)cc1Cl | 20.2% | Not Active | –
13 | COc1ccc(C(O)C(F)(F)F)c(NCc2cscn2)c1 (stereo not drawn) | 6.49% | – | –
14 | O=C(O)c1cc(C(=O)N2CCCCC2)c(Cl)cc1NCc1ccco1 | 11% | Not Active | –
15 | COc1ccc(C(O)C(F)(F)F)c(NCc2ccco2)c1 (stereo not drawn) | 36.8% | Not Active | –
16 | CNC(=O)c1cc(C(=O)O)c(NCc2ccco2)cc1Cl | 19.1% | Not Active | –

Further lines, with some results ahead:

Row | inhibition [1] | IC50 [2] | SMILES | other results
17 | 17.5% | – | CNS(=O)(=O)c1cc(C(=O)O)c(NCC2CCCO2)cc1Cl (stereo not drawn) | IC50 ([2]; read-out: IC50): 136 µM
18 | 14.1% | – | CNS(=O)(=O)c1cc(-c2nnn[nH]2)c(NCc2ccco2)cc1Cl | –
19 | 17.4% | – | O=C(O)c1cc(S(=O)(=O)Nc2ccccc2)c(Cl)cc1NCc1ccco1 | –
20 | 27.8% | Not Active | COc1ccc(CNS(=O)(=O)c2cc(C(=O)O)c(NCc3ccco3)cc2Cl)cc1 | –
21 | 15% | – | CNS(=O)(=O)c1cc(CO)c(NCc2ccco2)cc1Cl | –
22 | 29.2% | Not Active | O=C(O)c1cc(S(=O)(=O)NC2CC2)c(Cl)cc1NCc1ccco1 | –
23 | 24.6% | Not Active | CCNC(=O)c1cc(C(=O)O)c(NCc2ccco2)cc1Cl | –
24 | 27.1% | – | CNS(=O)(=O)c1cc(C(=O)OC)c(NCc2ccco2)cc1Cl | –
25 | 39.2% | – | CCCCCCNS(=O)(=O)c1cc(C(=O)O)c(NCc2ccco2)cc1Cl | –
26 | 11.3% | – | O=C(O)c1cc(S(=O)(=O)NC2CCCCC2)c(Cl)cc1NCc1ccco1 | –
27 | – | Not Active | CNS(=O)(=O)c1cc(C(O)C(F)(F)F)c(NCc2ccco2)cc1Cl (stereo not drawn) | –
28 | 27.9% | Not Active | OC(c1ccc(Cl)cc1NCc1cscn1)C(F)(F)F (stereo not drawn) | –
29 | 21.3% | – | CCNS(=O)(=O)c1cc(C(=O)O)c(NCc2ccco2)cc1Cl | –
30 | inactive | – | CN(Cc1ccccc1)S(=O)(=O)c1cc(C(=O)O)c(NCc2ccco2)cc1Cl | concentration at 2.5 h [4]: 873 ng/mL; Activity [10]: Active; Activity [11]: Active; Activity [3]: Active; concentration at 2.5 h [6]: 0.1 ng/g; Kp at 0.5 h [7]: 0.0008; concentration at 0.5 h [8]: 1030 ng/mL; Activity [12]: Active; Activity [13]: Active; concentration at 0.5 h [9]: 0.8 ng/g
31 | 20.2% | Not Active | O=C(O)c1ccc(Cl)cc1NCc1ccco1 | –
32 | inactive | – | O=C(O)c1cc(S(=O)(=O)N2CCOCC2)c(Cl)cc1NCc1ccco1 | –
33 | 17.6% | – | CC(NS(=O)(=O)c1cc(C(=O)O)c(NCc2ccco2)cc1Cl)c1ccccc1 (stereo not drawn) | –
34 | 34% | Not Active | O=C(O)c1cc(C(=O)N2CCOCC2)c(Cl)cc1NCc1ccco1 | –
35 | 11.8% | Not Active | O=C(O)c1cc(S(=O)(=O)NCc2ccccc2)c(Cl)cc1NCc1ccco1 | –
36 | 60.7% | Not Active | OC(c1ccc(Cl)cc1NCc1ccco1)C(F)(F)F (stereo not drawn) | Activity [14]: Active; Activity [10]: Active; Activity [11]: Active; Activity [12]: Active; Activity [13]: Active
37 | 81.3% | Not Active | OC(c1ccc(Br)cc1NCc1ccco1)C(F)(F)F (stereo not drawn) | Activity [14]: Active; Activity [10]: Active; Activity [11]: Active; Activity [12]: Active; Activity [13]: Active
38 | 32.4% | Not Active | NC(=O)c1cc(C(=O)O)c(NCc2ccco2)cc1Cl | –
39 | 18.4% | Not Active | CN(C)C(=O)c1cc(C(=O)O)c(NCc2ccco2)cc1Cl | –
40 | 12.4% | – | O=C(O)c1ccc(F)cc1NCc1ccco1 | –
